Data as given in ChEMBL document CHEMBL4138195, “Discovery of novel propargylamine-modified 4-aminoalkyl imidazole substituted pyrimidinylthiourea derivatives as multifunctional agents for the treatment of Alzheimer's disease” (Eur J Med Chem, 2018).

Experiments:
Rattus norvegicus = species: Rattus norvegicus; assay: Selectivity index, ratio of IC50 for BuChE in rat serum to IC50 for AChE in rat cortex homogenate; assay type: tissue-based
[1] = target: Butyrylcholinesterase (Rattus norvegicus) (UniProt Q9JKC1); assay: Inhibition of BuChE in rat serum at 40 uM using butyrylthiocholine iodide as substrate after 20 mins by Ellman's method
Chain of Butyrylcholinesterase (Rattus norvegicus) (Q9JKC1 as listed by the source): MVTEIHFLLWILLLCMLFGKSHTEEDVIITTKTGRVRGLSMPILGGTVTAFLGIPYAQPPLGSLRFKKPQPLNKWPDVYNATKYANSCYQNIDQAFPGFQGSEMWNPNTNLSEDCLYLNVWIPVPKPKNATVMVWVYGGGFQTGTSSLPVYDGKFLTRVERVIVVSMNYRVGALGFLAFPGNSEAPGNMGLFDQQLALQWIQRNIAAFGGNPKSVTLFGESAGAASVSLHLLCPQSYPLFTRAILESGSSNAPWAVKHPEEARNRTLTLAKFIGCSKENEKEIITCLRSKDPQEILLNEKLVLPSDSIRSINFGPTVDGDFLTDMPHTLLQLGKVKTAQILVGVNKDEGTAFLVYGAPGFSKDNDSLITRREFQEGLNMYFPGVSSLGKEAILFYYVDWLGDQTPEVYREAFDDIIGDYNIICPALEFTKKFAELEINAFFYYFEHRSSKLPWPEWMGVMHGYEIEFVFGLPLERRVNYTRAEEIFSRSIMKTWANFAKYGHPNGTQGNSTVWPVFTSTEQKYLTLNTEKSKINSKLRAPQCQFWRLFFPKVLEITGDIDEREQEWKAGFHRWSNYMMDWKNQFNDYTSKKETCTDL

Butyrylcholinesterase = Butyrylcholinesterase (Rattus norvegicus, UniProt Q9JKC1); assay: Inhibition of BuChE in rat serum using butyrylthiocholine iodide as substrate after 20 mins by Ellman's method
Chain of Butyrylcholinesterase (Q9JKC1 whole entry): as the sequence (Q9JKC1 as listed by the source) above

[2] = target: T1, Amine oxidase [flavin-containing] B (Homo sapiens, UniProt P27338); assay: Inhibition of recombinant human MAOB at 50 uM using benzylamine as substrate preincubated for 15 mins followed by substrate addition measured after 15 mins by Amplex red reagent based fluorescence assay; conditions: 0.25 h
T1 sequence (P27338 whole entry): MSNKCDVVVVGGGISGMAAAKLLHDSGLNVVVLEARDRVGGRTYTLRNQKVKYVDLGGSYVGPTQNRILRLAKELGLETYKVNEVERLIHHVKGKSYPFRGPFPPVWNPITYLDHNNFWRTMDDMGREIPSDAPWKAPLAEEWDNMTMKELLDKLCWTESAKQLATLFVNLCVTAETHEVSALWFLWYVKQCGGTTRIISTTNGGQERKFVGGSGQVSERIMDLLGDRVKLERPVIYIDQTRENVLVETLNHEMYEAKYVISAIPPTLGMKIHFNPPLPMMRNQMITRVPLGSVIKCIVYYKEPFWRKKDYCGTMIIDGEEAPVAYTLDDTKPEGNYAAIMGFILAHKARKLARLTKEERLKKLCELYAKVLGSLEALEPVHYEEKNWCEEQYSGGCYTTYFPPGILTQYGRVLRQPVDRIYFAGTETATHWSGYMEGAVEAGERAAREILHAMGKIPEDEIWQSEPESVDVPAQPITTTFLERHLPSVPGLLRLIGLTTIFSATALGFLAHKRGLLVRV

[3] = target: T2, Amine oxidase [flavin-containing] A (Homo sapiens, UniProt P21397); assay: Inhibition of recombinant human MAOA at 50 uM using p-tyramine as substrate preincubated for 15 mins followed by substrate addition measured after 15 mins by Amplex red reagent based fluorescence assay; conditions: 0.25 h
T2 sequence (P21397 whole entry): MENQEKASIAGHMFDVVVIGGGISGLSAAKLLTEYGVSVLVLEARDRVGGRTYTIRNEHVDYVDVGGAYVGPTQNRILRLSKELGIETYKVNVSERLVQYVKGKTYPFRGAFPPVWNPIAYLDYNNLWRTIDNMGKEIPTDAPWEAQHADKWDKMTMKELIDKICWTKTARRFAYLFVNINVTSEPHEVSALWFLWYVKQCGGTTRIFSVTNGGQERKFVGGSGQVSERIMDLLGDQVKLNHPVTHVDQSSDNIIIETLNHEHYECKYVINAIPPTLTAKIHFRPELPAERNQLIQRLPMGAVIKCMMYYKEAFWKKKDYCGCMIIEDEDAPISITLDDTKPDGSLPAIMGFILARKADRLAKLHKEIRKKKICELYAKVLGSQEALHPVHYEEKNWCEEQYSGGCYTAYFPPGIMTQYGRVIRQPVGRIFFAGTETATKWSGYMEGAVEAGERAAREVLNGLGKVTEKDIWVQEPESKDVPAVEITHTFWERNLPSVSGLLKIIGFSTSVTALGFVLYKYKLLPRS
Method in brief: (§1)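 Recombinant human MAO-A (12.5 µg/mL) or MAO-B (75 µg/mL) preincubated 15 min at 37 °C with compound (diluted from 10 mM DMSO stock in 50 mM KH2PO4, pH 7.4). Amplex Red working solution added: 2 mM p-tyramine (MAO-A) or benzylamine (MAO-B), 2 U/mL HRP. After 15 min at 37 °C, fluorescence read (ex 545/em 590), background from enzyme-free wells subtracted.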

Acetylcholinesterase = target: T3, Acetylcholinesterase (Rattus norvegicus, UniProt P37136); assay: Inhibition of AChE in rat cortex homogenate using acetylthiocholine iodide as substrate after 20 mins by Ellman's method
T3 sequence (P37136 whole entry): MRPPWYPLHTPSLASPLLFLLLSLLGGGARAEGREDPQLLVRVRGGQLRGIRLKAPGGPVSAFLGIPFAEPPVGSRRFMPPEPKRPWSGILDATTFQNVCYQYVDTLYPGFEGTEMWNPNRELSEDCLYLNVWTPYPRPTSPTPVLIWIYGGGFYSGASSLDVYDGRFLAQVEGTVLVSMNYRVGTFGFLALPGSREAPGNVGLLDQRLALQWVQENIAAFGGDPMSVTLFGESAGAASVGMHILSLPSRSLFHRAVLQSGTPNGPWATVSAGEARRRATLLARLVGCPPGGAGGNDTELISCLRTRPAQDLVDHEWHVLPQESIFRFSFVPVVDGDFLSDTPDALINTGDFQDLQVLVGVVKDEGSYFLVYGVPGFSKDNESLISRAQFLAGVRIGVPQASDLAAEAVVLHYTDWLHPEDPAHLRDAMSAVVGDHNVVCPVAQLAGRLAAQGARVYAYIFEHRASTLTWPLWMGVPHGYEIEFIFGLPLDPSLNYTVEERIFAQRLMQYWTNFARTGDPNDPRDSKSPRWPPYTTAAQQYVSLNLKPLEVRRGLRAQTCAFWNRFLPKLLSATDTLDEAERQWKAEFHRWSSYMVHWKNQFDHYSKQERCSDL

[4] = target: T2, Amine oxidase [flavin-containing] A; assay: Inhibition of recombinant human MAOA using p-tyramine as substrate preincubated for 15 mins followed by substrate addition measured after 15 mins by Amplex red reagent based fluorescence assay
[5] = target: T1, Amine oxidase [flavin-containing] B
[6] = Antioxidant activity assessed as trolox equivalent of AAPH radical scavenging activity preincubated for 10 mins followed by AAPH addition measured every 2 mins for 180 mins by ORAC-FL assay; assay type: functional
Method in brief: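 Compound at 20 µM (diluted from 10 mM DMSO stock in 75 mM phosphate, pH 7.4) with fluorescein (0.117 µM diluted) for 10 min at 37 °C, then AAPH (40 mM solution) added. Fluorescence (ex 485/em 535) read every 2 min for 180 min. […] Triplicate wells, ≥3 runs.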

in vitro = conditions: PAMPA
Homo sapiens = species: Homo sapiens; assay: Selectivity index, ratio of IC50 for recombinant human MAOA to IC50 for recombinant human MAOB; method in brief: as §1

Row | SMILES | Ratio IC50 (Rattus norvegicus) | inhibition [1] | IC50 (Butyrylcholinesterase) | inhibition at 50 µM [2] | inhibition at 50 µM [3] | IC50 (Acetylcholinesterase) | IC50 [4] | IC50 [5] | Activity (umolequiv/umol) [6] | Papp at 12 h, 100 ug/ml (in vitro) | Ratio IC50 (Homo sapiens)
1 | C#CCN(CC)CCc1cn(-c2cc(NC(=S)NCC)ncn2)cn1 | > 30 | 2.44% | > 40 µM | 49.4% | 13% | 1.34 µM | > 50 µM | > 50 µM | – | – | –
2 | C#CCN(CC#N)Cc1cn(-c2cc(NC(=S)NCC)ncn2)cn1 | > 57 | 5.48% | > 40 µM | 15.3% | 2.01% | 0.707 µM | > 50 µM | > 50 µM | 0.494 | – | –
3 | C#CCNCCc1cn(-c2cc(NC(=S)NCC)ncn2)cn1 | > 175 | 8.73% | > 40 µM | 19.2% | 54.2% | 0.228 µM | > 50 µM | > 50 µM | 1.27 | 3.24 ×10⁻⁶ cm/s | –
4 | C#CCN(CC#N)CCc1cn(-c2cc(NC(=S)NCC)ncn2)cn1 | > 67 | 3.02% | > 40 µM | 24.9% | 13.9% | 0.597 µM | > 50 µM | > 50 µM | 0.556 | – | –
5 | C#CCN1CCN(Cc2cn(-c3cc(NC(=S)NCC)ncn3)cn2)CC1 | > 83 | 7.3% | > 40 µM | 13.3% | 9.22% | 0.482 µM | > 50 µM | > 50 µM | 1.03 | – | –
6 | C#CCN(CCCC)Cc1cn(-c2cc(NC(=S)NCC)ncn2)cn1 | > 59 | 13.4% | > 40 µM | 20.1% | 2.43% | 0.675 µM | > 50 µM | > 50 µM | 0.238 | – | –
7 | C#CCNCCCc1cn(-c2cc(NC(=S)NCC)ncn2)cn1 | > 105 | 12.7% | > 40 µM | 36.6% | 31.4% | 0.381 µM | > 50 µM | > 50 µM | 0.186 | 3.26 ×10⁻⁶ cm/s | –
8 | C#CCN(C)CCc1cn(-c2cc(NC(=S)NCC)ncn2)cn1 | > 102 | 8.91% | > 40 µM | – | – | 0.392 µM | 9 µM | 12.4 µM | 1.24 | 3.33 ×10⁻⁶ cm/s | 0.724
9 | C#CCN(CC)Cc1cn(-c2cc(NC(=S)NCC)ncn2)cn1 | > 83 | 10.5% | > 40 µM | 35.1% | 6.71% | 0.482 µM | > 50 µM | > 50 µM | 1.38 | – | –
10 | C#CCN(CC#C)Cc1cn(-c2cc(NC(=S)NCC)ncn2)cn1 | > 56 | 4.97% | > 40 µM | 42.1% | 15.5% | 0.718 µM | > 50 µM | > 50 µM | 0.585 | – | –
11 | C#CCN(C)CCCc1cn(-c2cc(NC(=S)NCC)ncn2)cn1 | – | 6.7% | > 40 µM | – | 63.8% | 0.459 µM | > 50 µM | 3.23 µM | 0.447 | – | –
12 | C#CCN(Cc1cn(-c2cc(NC(=S)NCC)ncn2)cn1)C(C)=O | > 78 | 5.15% | > 40 µM | 1.17% | 4.83% | 0.515 µM | > 50 µM | > 50 µM | 1.17 | – | –
13 | C#CCN(Cc1ccccc1)Cc1cn(-c2cc(NC(=S)NCC)ncn2)cn1 | > 68 | 9.28% | > 40 µM | 18.4% | 17.8% | 0.585 µM | > 50 µM | > 50 µM | – | – | –
14 | C#CCN(CCC)Cc1cn(-c2cc(NC(=S)NCC)ncn2)cn1 | > 83 | 7.75% | > 40 µM | 24.3% | 1.76% | 0.485 µM | > 50 µM | > 50 µM | 0.448 | – | –
